Results published in ChEMBL document CHEMBL4765412, “(±)-trans-2-phenyl-2,3-dihydrobenzofurans as leishmanicidal agents: Synthesis, in vitro evaluation and SAR analysis” (Eur J Med Chem, 2020).
pIC50: −log10 of the molar value. One block for each compound: values may come before it.

Key:
Leishmania donovani = test: Antileishmanial activity against Leishmania donovani MHOM/ET/67/L82 amastigotes assessed as growth inhibition incubated for 70 hrs by resazurin based inverted microscopic analysis; type: functional, organism-based; conditions: Leishmania donovani, MHOM/ET/67/L82, 70 h
How it was run: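 Axenic L. donovani amastigotes (MHOM/ET/67/L82); racemates tested unless stated; miltefosine as positive control. Some values come from a separate run and were rescaled by that run's relative miltefosine IC50.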

L6 = test: Cytotoxicity against rat L6 cells assessed as reduction in cell viability incubated for 70 hrs by resazurin staining based inverted microscopic analysis; conditions: L6, 70 h
How it was run: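 Rat L-6 skeletal myoblast line; racemates tested unless stated.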

[1] = Selectivity index, ratio of IC50 for cytotoxicity against rat L6 cells to IC50 for antileishmanial activity against Leishmania donovani MHOM/ET/67/L82 amastigotes; type: toxicity, cell-based; conditions: read-out: Ratio IC50
[2] = Metabolic stability in mouse liver microsomes assessed as metabolite formation by ester hydrolysis at 100 umol/L incubated for 90 mins in absence of UDPGA by LC-MS analysis; conditions: 1.5 h, 100 µM
[3] = Metabolic stability in mouse liver microsomes assessed as metabolite formation by glucuronidation at 100 umol/L incubated for 90 mins in presence of UDPGA by LC-MS analysis; conditions: 1.5 h, 100 µM

SMILES: CC(C)NC(=O)/C=C/c1cc(O)c2c(c1)[C@H](C(=O)NC(C)C)[C@@H](c1ccc(O)c(O)c1)O2 (racemic)
pIC50 (Leishmania donovani): 4.08
pIC50 (L6): 4.26
selectivity ratio [1]: 0.7

SMILES: C[C@H]1c2cc(/C=C/C(=O)O)ccc2O[C@@H]1c1ccc(O)cc1 (racemic)
pIC50 (Leishmania donovani): 5.25
pIC50 (L6): 4.13
selectivity ratio [1]: 13.1

SMILES: COc1cc([C@H]2Oc3ccc(Br)cc3[C@@H]2CO)c(Br)cc1O (racemic)
pIC50 (Leishmania donovani): 4.97
pIC50 (L6): 4.39
selectivity ratio [1]: 3.8

SMILES: COc1cc(Br)c([C@H]2Oc3ccc(Br)cc3[C@@H]2CO)cc1OC (racemic)
pIC50 (Leishmania donovani): 4.94
pIC50 (L6): 4.68
selectivity ratio [1]: 1.8

SMILES: COc1cc([C@H]2Oc3ccc(Cl)cc3[C@@H]2C)cc(Cl)c1O (racemic)
pIC50 (Leishmania donovani): 4.87
pIC50 (L6): 4.19
selectivity ratio [1]: 4.8

SMILES: OC[C@H]1c2ccccc2O[C@@H]1c1ccc(O)cc1 (racemic)
pIC50 (Leishmania donovani): 3.80
pIC50 (L6): 3.66
selectivity ratio [1]: 1.4

SMILES: COc1ccc([C@H]2Oc3ccc(/C=C/C(=O)OC(C)(C)C)cc3[C@@H]2CO)cc1OC (racemic)
pIC50 (Leishmania donovani): 4.97
pIC50 (L6): 4.64
selectivity ratio [1]: 2.1

SMILES: CC(C)(C)CC(=O)/C=C/c1cc(O)c2c(c1)[C@H](C(=O)CC(C)(C)C)[C@@H](c1ccc(O)c(O)c1)O2 (racemic)
pIC50 (Leishmania donovani): 5.47
pIC50 (L6): 5.61
selectivity ratio [1]: 0.7

SMILES: COc1cc([C@H]2Oc3ccc(Br)cc3[C@@H]2CO)cc(Br)c1O (racemic)
pIC50 (Leishmania donovani): 4.92
pIC50 (L6): 4.34
selectivity ratio [1]: 3.8

SMILES: COc1cc([C@H]2Oc3ccc(Br)cc3[C@@H]2C)c(Br)cc1O (racemic)
pIC50 (Leishmania donovani): 4.82
pIC50 (L6): 4.74
selectivity ratio [1]: 1.2

SMILES: COc1cc([C@H]2Oc3c(OC)cc(/C=C/C(=O)NC(C)C)cc3[C@@H]2C(=O)NC(C)C)ccc1O (racemic)
pIC50 (Leishmania donovani): 4.27
pIC50 (L6): 4.11
selectivity ratio [1]: 1.4

SMILES: COc1cc([C@H]2Oc3ccc(Br)cc3[C@@H]2C)ccc1O (racemic)
pIC50 (Leishmania donovani): 4.61
pIC50 (L6): 4.88
selectivity ratio [1]: 0.5

SMILES: COc1ccc([C@H]2Oc3ccc(C=O)cc3[C@@H]2C)cc1 (racemic)
pIC50 (Leishmania donovani): 4.52
pIC50 (L6): 4.36
selectivity ratio [1]: 1.4

SMILES: CC(=O)OC[C@H]1c2cc(Br)ccc2O[C@@H]1c1ccc(O)cc1 (racemic)
pIC50 (Leishmania donovani): 4.86
pIC50 (L6): 4.26
selectivity ratio [1]: 4

SMILES: C[C@H]1c2cc(Br)ccc2O[C@@H]1c1ccc(O)cc1 (racemic)
pIC50 (Leishmania donovani): 4.49
pIC50 (L6): 4.25
selectivity ratio [1]: 1.7

SMILES: COc1ccc([C@H]2Oc3ccccc3[C@@H]2COC(C)=O)cc1 (racemic)
pIC50 (Leishmania donovani): 4.23
pIC50 (L6): 4.36
selectivity ratio [1]: 0.8

SMILES: CC(=O)Oc1ccc([C@H]2Oc3ccc(/C=C/C(=O)OC(C)(C)C)cc3[C@@H]2C(=O)OC(C)(C)C)cc1 (racemic)
pIC50 (Leishmania donovani): 5.69
pIC50 (L6): 4.93
selectivity ratio [1]: 5.7

SMILES: COc1cc([C@H]2Oc3c(OC)cc(/C=C/C(=O)NCCO)cc3[C@@H]2C(=O)NCCO)ccc1O (racemic)
pIC50 (Leishmania donovani): 3.67
pIC50 (L6): 3.67
selectivity ratio [1]: 1

SMILES: CC(C)CC(=O)/C=C/c1cc(O)c2c(c1)[C@H](C(=O)CC(C)C)[C@@H](c1ccc(O)c(O)c1)O2 (racemic)
pIC50 (Leishmania donovani): 5.35
pIC50 (L6): 5.30
selectivity ratio [1]: 1.1

SMILES: CC(C)(C)OC(=O)/C=C/c1ccc2c(c1)[C@H](CO)[C@@H](c1ccc(O)cc1)O2 (racemic)
pIC50 (Leishmania donovani): 4.77
pIC50 (L6): 4.47
selectivity ratio [1]: 2

SMILES: OC[C@H]1c2cc(-c3ccc(O)cc3)ccc2O[C@@H]1c1ccc(O)cc1 (racemic)
pIC50 (Leishmania donovani): 4.78
pIC50 (L6): 4.35
selectivity ratio [1]: 2.7

SMILES: COc1cc([C@H]2Oc3ccccc3[C@@H]2C)cc(I)c1O (racemic)
pIC50 (Leishmania donovani): 4.87
pIC50 (L6): 4.33
selectivity ratio [1]: 3.5

SMILES: OC[C@H]1c2cc(Br)ccc2O[C@@H]1c1ccc(O)c(O)c1 (racemic)
pIC50 (Leishmania donovani): 4.75
pIC50 (L6): 5.41
selectivity ratio [1]: 0.2

SMILES: COc1cc([C@H]2Oc3ccc(Cl)cc3[C@@H]2C)ccc1O (racemic)
pIC50 (Leishmania donovani): 4.79
pIC50 (L6): 4.26
selectivity ratio [1]: 3.4

SMILES: OC[C@H]1c2ccccc2O[C@@H]1c1ccc(O)c(Br)c1 (racemic)
pIC50 (Leishmania donovani): 4.36
pIC50 (L6): 3.94
selectivity ratio [1]: 2.6

SMILES: COc1ccc([C@H]2Oc3ccc(Br)cc3[C@@H]2C)cc1Br (racemic)
pIC50 (Leishmania donovani): 4.53
pIC50 (L6): 4.40
selectivity ratio [1]: 1.3

SMILES: OC[C@H]1c2cc(Br)ccc2O[C@@H]1c1ccc(O)c(Br)c1 (racemic)
pIC50 (Leishmania donovani): 4.66
pIC50 (L6): 4.19
selectivity ratio [1]: 3

SMILES: COc1cc([C@H]2Oc3ccc(Br)cc3[C@@H]2C)cc(Br)c1O (racemic)
pIC50 (Leishmania donovani): 4.76
pIC50 (L6): 4.35
selectivity ratio [1]: 2.6

SMILES: CCCNC(=O)/C=C/c1cc(OC)c2c(c1)[C@H](C(=O)NCCC)[C@@H](c1ccc(O)c(OC)c1)O2 (racemic)
pIC50 (Leishmania donovani): 5.05
pIC50 (L6): 4.13
selectivity ratio [1]: 8.3

SMILES: COc1cc([C@H]2Oc3ccccc3[C@@H]2C)ccc1O (racemic)
pIC50 (Leishmania donovani): 4.23
pIC50 (L6): 4.07
selectivity ratio [1]: 1.4

SMILES: COc1ccc([C@H]2Oc3ccccc3[C@@H]2CO)cc1OC (racemic)
pIC50 (Leishmania donovani): 3.87
pIC50 (L6): 4.27
selectivity ratio [1]: 0.4

Drug metabolism [2]: Metabolite_Detected
Drug metabolism [3]: Metabolite_Detected
SMILES: CC(C)OC(=O)/C=C/c1cc(O)c2c(c1)[C@H](C(=O)OC(C)C)[C@@H](c1ccc(O)c(O)c1)O2 (racemic)
pIC50 (Leishmania donovani): 6.27
pIC50 (L6): 4.99
selectivity ratio [1]: 18.9

SMILES: OC[C@H]1c2cc(-c3cccnc3F)ccc2O[C@@H]1c1ccc(O)cc1 (racemic)
pIC50 (Leishmania donovani): 4.73
pIC50 (L6): 4.28
selectivity ratio [1]: 2.8

SMILES: COc1ccc([C@H]2Oc3ccccc3[C@@H]2C)cc1 (racemic)
pIC50 (Leishmania donovani): 4.00
pIC50 (L6): 3.81
selectivity ratio [1]: 1.6

SMILES: OC[C@H]1c2cc(Br)ccc2O[C@@H]1c1ccc(O)cc1 (racemic)
pIC50 (Leishmania donovani): 4.73
pIC50 (L6): 4.66
selectivity ratio [1]: 1.2

SMILES: COc1ccc([C@H]2Oc3ccc(/C=C/C(=O)OC(C)(C)C)cc3[C@@H]2C)cc1 (racemic)
pIC50 (Leishmania donovani): 5.40
pIC50 (L6): 4.40
selectivity ratio [1]: 10

SMILES: COc1cc([C@H]2Oc3c(OC)cc(/C=C/C(=O)O)cc3[C@@H]2C(=O)O)ccc1O (racemic)
pIC50 (Leishmania donovani): 5.16
pIC50 (L6): 3.59
selectivity ratio [1]: 37.6

SMILES: COc1cc([C@H]2Oc3ccc(Br)cc3[C@@H]2CO)ccc1O (racemic)
pIC50 (Leishmania donovani): 4.52
pIC50 (L6): 4.49
selectivity ratio [1]: 1.1

SMILES: COc1cc([C@H]2Oc3ccccc3[C@@H]2CO)ccc1O (racemic)
pIC50 (Leishmania donovani): 3.73
pIC50 (L6): 4.24
selectivity ratio [1]: 0.3

SMILES: Cc1ccc(-c2ccc3c(c2)[C@H](CO)[C@@H](c2ccc(O)cc2)O3)s1 (racemic)
pIC50 (Leishmania donovani): 4.79
pIC50 (L6): 4.80
selectivity ratio [1]: 1

SMILES: COc1ccc([C@H]2Oc3ccc(Br)cc3[C@@H]2C)cc1 (racemic)
pIC50 (Leishmania donovani): 4.50
pIC50 (L6): 4.22
selectivity ratio [1]: 1.9

SMILES: COc1ccc([C@H]2Oc3ccc(/C=C/C(=O)OC(C)(C)C)cc3[C@@H]2CF)cc1OC (racemic)
pIC50 (Leishmania donovani): 4.89
pIC50 (L6): 4.47
selectivity ratio [1]: 2.6

SMILES: O=S(=O)(OC[C@H]1c2ccccc2O[C@@H]1c1ccc(OS(=O)(=O)c2ccccn2)cc1)c1ccccn1 (racemic)
pIC50 (Leishmania donovani): 5.20
pIC50 (L6): 3.72
selectivity ratio [1]: 29.9

SMILES: COc1ccc([C@H]2Oc3ccc(Br)cc3[C@@H]2CO)cc1OC (racemic)
pIC50 (Leishmania donovani): 4.47
pIC50 (L6): 4.67
selectivity ratio [1]: 0.6

SMILES: OC[C@H]1c2ccccc2O[C@@H]1c1ccccc1Br (racemic)
pIC50 (Leishmania donovani): 4.66
pIC50 (L6): 4.60
selectivity ratio [1]: 1.2

SMILES: COc1ccc([C@H]2Oc3ccccc3[C@@H]2CO)cc1 (racemic)
pIC50 (Leishmania donovani): 4.15
pIC50 (L6): 4.36
selectivity ratio [1]: 0.6

SMILES: O=Cc1ccc(-c2ccc3c(c2)[C@H](CO)[C@@H](c2ccc(O)cc2)O3)cc1 (racemic)
pIC50 (Leishmania donovani): 4.42
pIC50 (L6): 4.25
selectivity ratio [1]: 1.5

SMILES: COc1cc([C@H]2Oc3c(OC)cc(/C=C/C(=O)CC(C)C)cc3[C@@H]2C(=O)CC(C)C)ccc1O (racemic)
pIC50 (Leishmania donovani): 5.42
pIC50 (L6): 5.28
selectivity ratio [1]: 1.4

SMILES: CC(C)(C)OC(=O)/C=C/c1ccc2c(c1)[C@H](C(=O)OC(C)(C)C)[C@@H](c1ccc(OC(C)(C)C)cc1)O2 (racemic)
pIC50 (Leishmania donovani): 4.88
pIC50 (L6): 3.69
selectivity ratio [1]: 15.5

SMILES: COc1ccc([C@H]2Oc3ccc(/C=C/C(C)=O)cc3[C@@H]2C)cc1 (racemic)
pIC50 (Leishmania donovani): 4.76
pIC50 (L6): 5.03
selectivity ratio [1]: 0.5

SMILES: OC[C@H]1c2ccccc2O[C@@H]1c1cc(Br)c(O)c(Br)c1 (racemic)
pIC50 (Leishmania donovani): 5.00
pIC50 (L6): 3.96
selectivity ratio [1]: 10.8

SMILES: C/C=C/c1cc(OC)c2c(c1)[C@H](C)[C@@H](c1ccc(O)c(OC)c1)O2 (racemic) [LICARIN A]
pIC50 (Leishmania donovani): 5.19
pIC50 (L6): 5.21
selectivity ratio [1]: 1
